Counter-ions that a name gives are not always drawn.

What all share (assay type): functional, cell-based
Experiment [1] can be described thus: Cytotoxicity against human PC3 cells after 24 hrs by MTT assay. The settings on record: PC-3, 24 h. A digest of the protocol:
(§1)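 Cells seeded 24 h before treatment, then exposed continuously to a range of compound concentrations (dissolved in DMSO) for 24 h. MTT (5 mg/mL in PBS) added, 4 h at 37 °C, 5% CO2; absorbance read at 570 nm. IC50 (50% growth inhibition) derived from plotted data, untreated cells as 100%; at least three experiments. Taxol and adriamycin as positive controls.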
In general terms: Tetrazolium dyes change colour on reduction, which living cells bring about.

The subject of the next experiment is DU-145. Nature of the experiment: Cytotoxicity against human DU145 cells after 24 hrs by MTT assay. The settings on record: DU-145, 24 h. A digest of the protocol:
as §1

Experiment [2] in a line: Cytotoxicity against human NCI-H1688 cells after 24 hrs by MTT assay. The conditions noted are these: NCI-H1688, 24 h. A digest of the protocol: as §1
The next experiment deals with A549. Nature of the experiment: Cytotoxicity against human A549 cells after 24 hrs by MTT assay. The settings on record: A549, 24 h. A digest of the protocol: as §1

A word on the IC50: it is the concentration that gives 50% inhibition. High values mean lower potency, low ones higher potency. Turning to `C=C[C@@]1(C)CC[C@@]2(C)[C@@H](CC[C@]34COC(=O)C3=C[C@@H](O)C[C@@H]42)C1`, the IC50 in experiment [1] was 6.2 µM; with DU-145 it was over 10 µM; in experiment [2], over 10 µM; with A549 it was over 10 µM.
Take `COc1cccc2c1C(=O)c1c(O)c3c(c(O)c1C2=O)C[C@@](O)(C(=O)CO)C[C@@H]3O[C@H]1C[C@H](N)[C@H](O)[C@H](C)O1` [DOXORUBICIN HYDROCHLORIDE]: the 50% inhibitory concentration (IC50) in experiment [1] was 11.7 µM; in the experiment with DU-145 it was 21.4 µM; in experiment [2] it was 4.22 µM; in the experiment with A549, 23.7 µM.
For the compound `CC(=O)O[C@H]1C(=O)[C@@]2(C)[C@H]([C@H](OC(=O)c3ccccc3)[C@]3(O)C[C@H](OC(=O)[C@H](O)[C@@H](NC(=O)c4ccccc4)c4ccccc4)C(C)=C1C3(C)C)[C@]1(OC(C)=O)CO[C@@H]1C[C@@H]2O` [PACLITAXEL], the IC50 in experiment [1] was 0.94 µM; with DU-145, 1.79 µM; in experiment [2] it was 0.85 µM.

Values taken from ChEMBL document CHEMBL3352693, “Notolutesins A-J, dolabrane-type diterpenoids from the Chinese liverwort Notoscyphus lutescens” (J Nat Prod, 2014).
